Data reported in PMC5935509 (Bioactive Materials, 2017).

Tested on: HeLa cells
Experiment: Cytotoxicity measurement, CCK-8 cell viability assay
Assay type: cell-based
Conditions: 24 h of incubation, mean, n = 4
In short: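 HeLa cells seeded at 10⁴ cells/well. For the combination arm, anticancer drug was added first (final 1, 10 or 100 µM), then self-assembling peptide at final 16 or 26 µM, charge-matched between peptides. Peptide-alone wells received the same peptide levels. After 24 h, drug and peptide were removed and viability read by CCK-8 absorbance at 450 nm. Four replicates, mean ± SD.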

Structure (SMILES): COc1cccc2c1C(=O)c1c(O)c3c(c(O)c1C2=O)C[C@@](O)(C(=O)CO)C[C@@H]3O[C@H]1C[C@H](N)[C@H](O)[C@H](C)O1 [DOX, Doxorubicin]
- cell viability (1 μM DOX, K10 16 μM or K6 26 μM): 70%
- cell viability (100 μM DOX): 18%
